An excerpt weighted towards active compounds, which were near 5.7% of everything screened.
Calb FLC: affects C. albicans growth with fluconazole. C. albicans CaCi-2 (fluconazole-resistant clinical isolate) + fluconazole, Alamar Blue growth, 48 h. growth inhibition, % (no concentration beside the values). hit rate 0.57% among 300,000. AID 1979;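 active = growth inhibition above about 58% in most replicates, limit read from the data, passing the limit was not always enough; inconclusive = exactly half the replicates above a set limit; inactive = most replicates below a set limit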;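 note: all wells also contain fluconazole at 8 µg/ml as a sub-toxic cotreatment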
Mdm2-MdmX inh: inhibitors of human Mdm2/MdmX interaction | inhibition, % at 8 µM | AID 485346 | SaOS-2 split-luciferase Mdm2/MdmX complementation, luminescence | hit rate 3% among 330,000;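 active = inhibition of at least 50% at 8 µM in the primary screen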
Beta cell apopt: blocks beta cell apoptosis | INS-1E cytokine-induced death, ATP luminescence, 48 h; percent of positive-control rescue, neutral wells zero | protection from apoptosis, % (no concentration beside the values) | hit rate 0.8% among 300,000 | AID 435005;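 active = Every replicate reaches about 75%, or at least half do and their mean reaches it too, limit read from the data; inconclusive = At least half of replicates reach the limit but their mean does not; inactive = Under half of replicates reach the limit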;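 note: higher means more ATP so stronger rescue from cytokine killing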
CSC inhib: blocks cancer stem cells; cancer stem cell-like cells viability, luminescence; inhibition, % at 7.5 µM; hit rate 1.1% among 300,000; AID 2717; in the data active = inhibition above about 75%; inconclusive = no clear call, values can overlap the other calls; tested in HMLE shEcad cells
SKKanGAS inh: inhibitors of SKKanGAS S. pyogenes growth in kanamycin (SK-promoter or general growth effect) | BacTiter-Glo, 6 h | inhibition, % at 7.5 µM | hit rate 1.3% among 300,000;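 active = mean replicate score, as percent of positive control median, at least 50; inconclusive = mean below 50 but one replicate at or above 50; inactive = mean and every replicate below 50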;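 note: strain carries kanamycin resistance gene driven by streptokinase promoter and grows in 40 µg/ml kanamycin; loss of luminescence reflects streptokinase promoter inhibition or plain growth inhibition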
T cruzi repl: blocks replication of Trypanosoma cruzi; T. cruzi beta-gal in NIH3T3, luminescence, 90 h; inhibition, % (test concentration not listed); hit rate 1.4% among 300,000; AID 1885;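 active = mean inhibition across valid replicates above about 55%, limit read from the data; inconclusive = mean below that limit but half or more replicates reach it; inactive = mean below it, under half of replicates reach it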;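 note: signal also drops with host cell toxicity which is not excluded here; higher percent means less beta-gal luminescence so fewer parasites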
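Read-out: Parasite load inhibition, % | Test system: Mouse NIH/3T3 fibroblasts infected with β-gal-expressing T. cruzi Tulahuen C4 | Amount: 5,000 cells/well | Medium: DMEM, 2% fetal bovine serum | Signal: GalScreen β-gal luminescence, detergent lysis, 60 min | Timing: 3 h attach, ≥90 h co-culture | Also added: Tulahuen C4 trypomastigotes, 5000/well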
Mdm2 MdmX conf: confirmation of human Mdm2/MdmX interaction inhibitors; shares compounds with Mdm2-MdmX inh; Mdm2-MdmX binding, luminescent assay; inhibition, % at 8 µM; hit rate 55% among 10,000; AID 489028; in the data active = inhibition above about 40%
Full FLuc ctr: counter-screen for Mdm2/MdmX inhibitors: full-length luciferase; shares compounds with Mdm2-MdmX inh; hit rate 77% among 6,200; inhibition, % at 8 µM; SaOS-2 full-length luciferase counterscreen, luminescence;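 active = mean inhibition at 8 µM reaching about 37%, which flags the compound as non-specific, limit read from the data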;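 note: p53-null SaOS-2 cells with luciferase driven by a doxycycline-inducible promoter; compound on cells about two nights before reading with doxycycline added after day one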
Numbers stand for hits.

How did CCCOc1ccc(NC(=O)CC2C(=O)N(CC)C(=S)N2CCCN2CCN(Cc3ccccc3)CC2)cc1 (stereo not given) do in these assays?
Calb FLC: inactive; Mdm2-MdmX inh: 81; Beta cell apopt: inactive; CSC inhib: inactive; SKKanGAS inh: inactive; T cruzi repl: inactive; Mdm2 MdmX conf: 46; Full FLuc ctr: 65

How did CCN1CCN(c2ccc(S(=O)(=O)N3CCOCC3)cc2NC(=O)/C=C/c2ccc([N+](=O)[O-])cc2)CC1 do in these assays?
Calb FLC: inactive; Mdm2-MdmX inh: 100; Beta cell apopt: inactive; SKKanGAS inh: inactive; T cruzi repl: inactive; Mdm2 MdmX conf: 48; Full FLuc ctr: 64

Results for COC(=O)c1c(NC(=O)c2ccc(N(C)S(=O)(=O)c3ccc(C)cc3)cc2)sc2c1CCCC2 ?
Calb FLC: inactive; Mdm2-MdmX inh: inactive; Beta cell apopt: inactive; CSC inhib: inactive; SKKanGAS inh: inactive; T cruzi repl: inactive

How did CCC(C)(C)NC(=O)C(c1ccc(F)cc1)N(CCOC)C(=O)CCC(=O)Nc1nccs1 (stereo not given) do in these assays?
Calb FLC: inactive; Mdm2-MdmX inh: inactive; Beta cell apopt: inactive; CSC inhib: inactive; SKKanGAS inh: inactive; T cruzi repl: inactive

How did c1ccc(-c2nc(NCCCn3ccnc3)c3ccccc3n2)cc1 do in these assays?
Calb FLC: inactive; Mdm2-MdmX inh: inactive; Beta cell apopt: inactive; CSC inhib: inactive; SKKanGAS inh: inactive; T cruzi repl: inactive

How did CC(C(=O)NCc1ccccc1)n1cc([N+](=O)[O-])cn1 (stereo not given) do in these assays?
Calb FLC: inactive; Mdm2-MdmX inh: inactive; Beta cell apopt: inactive; CSC inhib: inactive; SKKanGAS inh: inactive; T cruzi repl: inactive

How did O=Cc1c[nH]c2cccc(OCc3ccccc3)c12 do in these assays?
Mdm2-MdmX inh: 57; Mdm2 MdmX conf: 53; Full FLuc ctr: 64

What do the screens show for `c1ccc(CCn2c(SCc3ccccc3)nnc2-c2ccncc2)cc1`?
Calb FLC: inactive; Mdm2-MdmX inh: inactive; Beta cell apopt: inactive; CSC inhib: inactive; SKKanGAS inh: inactive; T cruzi repl: inactive

How did COc1ccc2c(c1OC)C(=O)N1c3ccccc3C(=O)N(c3ccccc3)C21 (stereo not given) do in these assays?
Calb FLC: inactive; Mdm2-MdmX inh: 65; Beta cell apopt: inactive; CSC inhib: inactive; SKKanGAS inh: inactive; T cruzi repl: inactive; Mdm2 MdmX conf: 62; Full FLuc ctr: 69

Results for Cc1ccc(NC(=S)NCc2cccnc2)cc1 ?
Calb FLC: inactive; Mdm2-MdmX inh: inactive; Beta cell apopt: inactive; CSC inhib: inactive; SKKanGAS inh: inactive; T cruzi repl: inactive

How did COc1ccc(C[C@H]2CN3C(=NC[C@@H]3C(C)C)N2CCNC(=O)c2ccc(C)c(Br)c2)cc1 do in these assays?
Calb FLC: inactive; Mdm2-MdmX inh: 63.5; Beta cell apopt: inactive; CSC inhib: inactive; SKKanGAS inh: inactive; T cruzi repl: inactive; Mdm2 MdmX conf: inactive

What do the screens show for `COc1ccc(C(CNC(=O)COc2cc(C)c(Cl)c(C)c2)N2CCCCC2)cc1` (stereo not given)?
Calb FLC: inactive; Mdm2-MdmX inh: inactive; SKKanGAS inh: inactive; T cruzi repl: inactive

What do the screens show for `O=C(O)c1cccc(COc2ccccc2Cl)c1`?
Calb FLC: inactive; Mdm2-MdmX inh: 69; Beta cell apopt: inactive; CSC inhib: inactive; SKKanGAS inh: inactive; T cruzi repl: inactive; Mdm2 MdmX conf: 69; Full FLuc ctr: 50

What do the screens show for `S=C(Nc1ccccc1)Nc1nc2ccccc2n1CCOc1ccccc1`?
Calb FLC: 94; Mdm2-MdmX inh: 51; Beta cell apopt: inactive; CSC inhib: 98; SKKanGAS inh: inactive; T cruzi repl: inactive; Mdm2 MdmX conf: inactive

Results for CCCCOP(=O)(c1ccc(N(C)C)cc1)C(O)c1ccc(OC)cc1 (stereo not given) ?
Calb FLC: inactive; Mdm2-MdmX inh: inactive; Beta cell apopt: inactive; CSC inhib: inactive; SKKanGAS inh: inactive; T cruzi repl: inactive

How did CN(C)C(=O)CCc1ccc2c3c([nH]c2c1)[C@]1(CCC2CCCC2)[C@@H](C(=O)N2CCOCC2)C[C@H](CC(=O)NCCN2CCOCC2)C(=O)N1CC3 do in these assays?
Mdm2-MdmX inh: inactive

What do the screens show for `CCCC(=NCCc1c(C)[nH]c2ccccc12)C1=C(O)CC(c2ccccc2)CC1=O` (stereo not given)?
Calb FLC: inactive; Mdm2-MdmX inh: 52; Beta cell apopt: inactive; SKKanGAS inh: inactive; T cruzi repl: inactive; Mdm2 MdmX conf: 53; Full FLuc ctr: 55
